Compound activity: PubChem BioAssay, Sanford-Burnham Center for Chemical Genomics
Sampled rows, rich in hits. Any-hit rate of the full collection: about 2.4%.
LMPTP inh: blocks human LMPTP phosphatase; P24666; recombinant LMPTP-A, OMFP fluorogenic substrate, fluorescence intensity; inhibition, % at 20 µM; actives 0.22% (n = 360,000);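 active means compounds that cut the enzyme signal by at least half of the control window in the single-dose screen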;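 further: plate controls were DMSO wells with enzyme plus substrate for no effect and substrate without enzyme for full effect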
Target sequence (P24666 whole entry, looked up): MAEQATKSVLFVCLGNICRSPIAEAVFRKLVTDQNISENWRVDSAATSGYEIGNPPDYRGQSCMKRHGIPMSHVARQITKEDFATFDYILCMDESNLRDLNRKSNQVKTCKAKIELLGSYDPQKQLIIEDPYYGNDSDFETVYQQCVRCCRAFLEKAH
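Assay system: LMPTP-A, protein tyrosine phosphatase of low molecular weight / Medium: pH 6.0 Bis-Tris buffer with DTT and Triton X-100 / Schedule: 50 min enzyme reaction at room temperature, protected from light / Measured by: endpoint fluorescence intensity from OMFP dephosphorylation / Read-out basis: % inhibition relative to no-enzyme and uninhibited control wells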
Scp-1 inhibitor: blocks human Scp-1 phosphatase activity | Q9GZU7 | Recombinant Scp1, phosphopeptide, malachite green phosphate absorbance | inhibition, % at 20 µM | actives 0.88% (n = 340,000) | AID 493091;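 active means inhibition above about 50% at 20 µM, limit read from the data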;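 further: plate controls were DMSO wells with enzyme for no effect and wells lacking enzyme for full effect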
Target sequence (Q9GZU7 76-261 limits assumed): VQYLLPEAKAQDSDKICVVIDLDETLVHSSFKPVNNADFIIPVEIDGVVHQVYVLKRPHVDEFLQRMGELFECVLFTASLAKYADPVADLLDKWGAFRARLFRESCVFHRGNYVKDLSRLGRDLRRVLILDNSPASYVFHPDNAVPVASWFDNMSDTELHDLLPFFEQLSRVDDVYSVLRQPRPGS
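Test system – truncated SCP-1 phosphatase (76-261aa) · Reagent – Phosphorylated 17-residue peptide substrate · Incubation – 45 min room-temperature reaction, 5 min colour, 30 min stabiliser · Detection – colorimetric phosphate reagent with accelerator and stabiliser, absorbance at 630 nm · Measure – % inhibition at 20 µM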
DNMT1 inh: blocks human DNA methyltransferase DNMT1; P26358; DNMT1 molecular beacon, Hinp1I cleavage, fluorescence; inhibition (reported as % activation of signal), % at 10 µM; actives 0.83% (n = 360,000); AID 588458; in the data active means inhibition above about 50%
STEP inh: STEP (human) phosphatase inhibition; recombinant STEP, OMFP fluorogenic substrate, fluorescence; P54829; inhibition, % at 20 µM; actives 0.25% (n = 360,000);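 active means inhibition at 20 µM, scaled per plate between control wells, above about 37%, limit read from the data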;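 further: 0% = DMSO with enzyme and substrate and 100% = substrate only without enzyme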
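Material: STEP (striatal-enriched tyrosine phosphatase) enzyme, cell-free | Medium: 50 mM Bis-Tris pH 6.0 with 2.5 mM DTT and 0.005% Tween 20 | Read-out: Percent inhibition scaled to no-enzyme and uninhibited-enzyme controls, plate-pattern corrected | Signal: Fluorescence read at 480 nm ex / 540 nm em | Times: 20 min reaction, room temperature, in the dark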
NadD inh: inhibitors of Staphylococcus aureus NadD. purified NadD enzyme, colorimetric absorbance read-out. inhibition, % at 20 µM. actives 0.78% (n = 360,000). AID 602399; in the data active means inhibition above about 26%
SUMO1-SIM PPI: modulators of human SUMO1-mediated protein-protein interactions; P63165; SUMO1 binding to a labelled peptide, TR-FRET, 1 h; inhibition, % at 20 µM; actives 0.33% (n = 360,000); in the data active means inhibition above about 37%
Target sequence (P63165 whole entry, looked up): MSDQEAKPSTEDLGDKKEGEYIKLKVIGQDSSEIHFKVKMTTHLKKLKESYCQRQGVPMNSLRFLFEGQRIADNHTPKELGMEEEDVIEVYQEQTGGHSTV
Scp1 confirm: confirmation of human Scp-1 phosphatase inhibitors | shares compounds with Scp-1 inhibitor | recombinant SCP-1 catalytic domain, phosphate release, malachite green absorbance | inhibition, % at 20 µM | actives 61% (n = 2,500) | AID 540281;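 further: plate controls were DMSO with enzyme for no effect and buffer wells lacking enzyme for full effect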
MG interference: interferes with malachite green readout, flagging false Scp-1 hits | apparent inhibition (interference), % at 20 µM | Colorimetric interference counterscreen, malachite green absorbance 630 nm | 2,500 tested, under 10 active | shares compounds with Scp-1 inhibitor;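 further: compounds added after enzyme reaction finished so only phosphate colour detection is probed; plate controls were DMSO wells with completed Scp-1 reaction for no effect and substrate wells lacking enzyme for full effect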
Scp1 DSF: binds human Scp-1, shifting its melting temperature; shares compounds with Scp-1 inhibitor; Recombinant SCP1, Sypro Orange thermal shift Tm; thermal shift relative to vanadate control, % at 40 µM; actives 25% (n = 1,500);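 active means substances whose mean melting-temperature shift, as a percentage of the reference inhibitor's shift, reaches about 5.3%, limit read from the data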;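 further: 0% = Tm of DMSO wells and 100% = Tm with sodium orthovanadate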
Numbers without * were called inactive; · = no result given.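 How the source made its calls, unless noted: active means inhibition of at least 30% at 20 µM; inactive means the rest.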

SMILES | LMPTP inh | Scp-1 inhibitor | DNMT1 inh | STEP inh | NadD inh | SUMO1-SIM PPI | Scp1 confirm | MG interference | others
Cc1cccc2cc(/C=N/NC(=O)c3ccccc3O)c(Cl)nc12 | 12 | 95* | 10 | 4 | 27 | 2 | 73* | -19 | Scp1 DSF=4
CCOc1ccc(NC(=O)C2CCCN2C(=O)Oc2ccccc2)cc1 (stereo not given) | -1 | 54* | 1 | -1 | 5 | 3 | 20 | -8
CC(CC(=O)OCC(=O)Nc1ccc2[nH]c(=O)[nH]c2c1)c1ccccc1 (stereo not given) | 0 | 5 | 2 | -2 | -3 | 46* | · | ·
O=C(CSc1nc2[nH]ncc2c(=O)[nH]1)Nc1ccccc1F | -1 | -3 | -3 | -3 | 0 | 4 | · | ·
COc1cc(/C=C(/C#N)C(=O)Nc2ccccc2)ccc1OCc1ccc(C(=O)O)cc1 | 17 | 82* | -2 | 27 | 9 | 8 | 58* | -22 | Scp1 DSF=3
Cc1ccc(/C=N/NC(=O)c2cc(-c3ccncc3)nc3ccccc23)o1 | -1 | -8 | 4 | 0 | -2 | -18 | · | ·
CCCCOc1ccc(CNC(=O)NS(=O)(=O)c2ccc(OCC(C)C)cc2)cc1 | -1 | 52* | 2 | 0 | 11 | 2 | 39* | -11 | Scp1 DSF=-15
Cc1ccc(C(=O)OCC(=O)Nc2ccc3c(c2)OCO3)c(O)c1 | 0 | -2 | 5 | -3 | -5 | -5 | · | ·
CCCCCOc1ccc(/C=c2\sc3nc(=O)c(-c4ccccc4)nn3c2=O)cc1OC | 2 | 2 | 5 | 1 | 7 | 6 | · | ·
O=S1(=O)N=C(N2CCc3ccccc3C2)c2ccccc21 | 0 | 76* | -4 | 0 | -1 | 4 | -16 | -17
CCn1ncc(Br)c1C(=O)NC(C)c1ccccc1 (stereo not given) | -1 | 81* | 1 | -19 | -5 | 3 | -1 | -5
COc1ccccc1NC(=O)c1ccc2[nH]c(C)c(C)c2c1 | 2 | -19 | -1 | 2 | -9 | 0 | · | ·
COc1ccc(NC(=O)/C(N=Nc2cc(S(=O)(=O)Nc3ccc(OC)cc3)ccc2OC)=C(\C)O)cc1 | 1 | -10 | 25 | 3 | -1 | -2 | · | ·
COc1ccc(/C=N/N2CCOCC2)cc1Cn1cc([N+](=O)[O-])cn1 | 0 | -9 | 2 | -1 | -1 | -7 | · | ·
CCCN(CC(=O)Nc1ccccc1C)C(=O)C1CC(=O)N(Cc2ccccc2)C1 (stereo not given) | -1 | 4 | 0 | 2 | -1 | 4 | -3 | -5
N#C/C(=C\c1ccc[nH]1)C(=O)Nc1ccccc1[N+](=O)[O-] | 32 | 55* | 21 | -1 | -4 | 25 | 64* | -7 | Scp1 DSF=5.3*
Nc1nc(=O)n(C2CC(O)C(CO)O2)cc1F (stereo not given) | 0 | 0 | -30 | 0 | 2 | -2 | -3 | -8
COc1cc2[nH]c(=O)n3nc(-c4ccccc4)nc3c2cc1OC | 4 | -5 | -1 | 6 | 0 | 14 | · | ·
C/C=C/C(=O)N1CC2(CC(c3cccc(NC(=O)COc4ccc(Cl)cc4)c3)=NO2)C[C@@H]1C(N)=O (stereo not given in full) | -1 | 0 | 1 | 0 | 3 | -2 | · | ·
Cc1cc2ccccn2c1C(=O)c1ccc([N+](=O)[O-])o1 | 3 | -12 | -5 | 3 | -8 | -29 | · | ·
COc1cc(/C=C2/C(=N)N3N=C(CC(=O)N4CCOCC4)SC3=NC2=O)ccc1OCc1ccc(F)cc1 | 0 | -1 | -1 | 4 | 20 | 0 | · | ·
Cc1cccc(C(=O)Oc2ccc(/C=N/NC(=O)c3cc(O)cc(O)c3)cc2)c1 | 12 | 53* | 69* | 63* | 16 | 31 | 60* | -9 | Scp1 DSF=3
O=C(C[n+]1ccc(C(=O)c2ccccc2)cc1)Nc1ccccc1OC(F)F | -2 | 83* | -2 | -1 | 1 | -46 | -3 | 0
